Data published in ChEMBL document CHEMBL3244281, “Antiviral activity of some beta-diketones. 3. Aryl bis(beta-diketones). Antiherpetic activity” (1978).
In brackets after ≈: the same amount, converted by molar mass. Activity calls are given as the source filed them. The rule behind the calls is not given here.

How the values were obtained:
[1] = system: Human alphaherpesvirus 1; test: Antiviral activity against HSV1; assay type: functional
[2] = system: Human alphaherpesvirus 1; test: Antiherpetic activity against HSV1 AA infected in guinea pig skin assessed as reduction of scab formation at 2% administered 24 hrs after infection as vanishing cream base daily 5 times for 4 days; assay type: functional, organism-based
Method in brief: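 Guinea pigs had HSV-1 applied to shaved, epilated flanks: 0.1 mL tissue-culture virus (titer 10^6.25 TCID50) driven in by multiple vaccination-gun punctures. A 2% vanishing-cream preparation was applied topically from 24 h postinfection, five times daily for 4 days. Placebo-treated animals served as controls. Two scorers rated vesicles and followed lesions and scabbing to day 7.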

[3] = system: Human alphaherpesvirus 2; test: Antiviral activity against HSV2 Curtis infected in monkey BSC-1 cells assessed as reduction of plaque formation at 2 ug/ml after 4 days using crystal violet staining relative to control; assay type: functional; settings: Human alphaherpesvirus 2, Curtis, BSC-1, in Primates, 96 h
Method in brief: (§1)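 BSC-1 monolayers, 4 days old and confluent, were infected with 20-60 PFU in MEM + 2% FCS. They were overlaid with agar (1% ionagar + 2× M-199 + 5% FCS) containing compound, four flasks per condition. Uninfected monolayers with compound served as controls. Flasks were incubated inverted at 37 °C for 4 days, formalin-fixed overnight at 4 °C and crystal violet-stained. Mean plaque count gave % reduction versus infected untreated cultures.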

[4] = system: Human alphaherpesvirus 2; test: Antiviral activity against HSV2 Curtis infected in monkey BSC-1 cells assessed as reduction of plaque formation at 3 ug/ml after 4 days using crystal violet staining relative to control; assay type: functional; settings: Human alphaherpesvirus 2, Curtis, BSC-1, 96 h; method in brief: as §1
[5] = system: Human alphaherpesvirus 2; test: Antiviral activity against HSV2 Curtis infected in monkey BSC-1 cells assessed as reduction of plaque formation at 4 ug/ml after 4 days using crystal violet staining relative to control; assay type: functional; settings: Human alphaherpesvirus 2, Curtis, BSC-1, in Primates, 96 h; method in brief: as §1
[6] = system: Human alphaherpesvirus 1; test: Antiviral activity against HSV1 Sheely infected in monkey BSC-1 cells assessed as reduction of plaque formation at 2 ug/ml after 4 days using crystal violet staining relative to control; assay type: functional; settings: Human alphaherpesvirus 1, Sheely, BSC-1, in Primates, 96 h; method in brief: as §1
[7] = system: Human alphaherpesvirus 1; test: Antiviral activity against HSV1 Sheely infected in monkey BSC-1 cells assessed as reduction of plaque formation at 3 ug/ml after 4 days using crystal violet staining relative to control; assay type: functional; settings: Human alphaherpesvirus 1, Sheely, BSC-1, in Primates, 96 h; method in brief: as §1
[8] = system: Human alphaherpesvirus 1; test: Antiviral activity against HSV1 Sheely infected in monkey BSC-1 cells assessed as reduction of plaque formation at 4 ug/ml after 4 days using crystal violet staining relative to control; assay type: functional; settings: Human alphaherpesvirus 1, Sheely, BSC-1, in Primates, 96 h; method in brief: as §1
[9] = system: Human alphaherpesvirus 2; test: Antiviral activity against HSV2

Row | Structure (SMILES) | MIC [1] [µg/mL] | MIC [9] | further results
1 | CCC(=O)C(CCCCCCOc1cccc(OCCCCCCC(C(=O)CC)C(=O)CC)c1)C(=O)CC | 12 (≈ 22.6 µM) |  | 
2 | CCC(=O)C(CCCCCCOc1ccc(OCCCCCCC(C(=O)CC)C(=O)CC)cc1)C(=O)CC | 6 (≈ 11.3 µM) |  | Activity [2]: Active; inhibition at 2 µg/mL [3]: 18%; inhibition at 3 µg/mL [4]: 59%; inhibition at 4 µg/mL [5]: 93%; inhibition at 2 µg/mL [6]: 21%; inhibition at 3 µg/mL [7]: 43%; inhibition at 4 µg/mL [8]: 89%
3 | CCC(=O)C(CCCCCCOc1ccc(OCCCCCCC(C(=O)CC)C(=O)CC)c(C)c1)C(=O)CC | 25 (≈ 45.9 µM) |  | 
4 | CCC(=O)C(CCCCCCCCOc1ccc(OCCCCCCCCC(C(=O)CC)C(=O)CC)cc1)C(=O)CC |  | inactive | 
5 | CCC(=O)C(CCCCCCCOc1ccc(OCCCCCCCC(C(=O)CC)C(=O)CC)cc1)C(=O)CC | 25 (≈ 44.7 µM) |  | 
6 | CCC(=O)C(CCCCOc1ccc(OCCCC(C(=O)CC)C(=O)CC)cc1)C(=O)CC |  | inactive | 
7 | CCC(=O)C(CCCCCCOc1ccc(OCCCCCCC(C(=O)CC)C(=O)CC)c(Cl)c1)C(=O)CC | 6 (≈ 10.6 µM) |  | 
8 | CCC(=O)C(CCCCCOc1ccc(OCCCCC(C(=O)CC)C(=O)CC)cc1)C(=O)CC |  | inactive | 
9 | CCC(=O)C(CCCOc1ccc(OCCCC(C(=O)CC)C(=O)CC)cc1)C(=O)CC |  | inactive | 
10 | CCC(=O)C(CCCCCCOc1cc(Cl)c(OCCCCCCC(C(=O)CC)C(=O)CC)cc1Cl)C(=O)CC | 6 (≈ 10 µM) |  | 
11 | CCC(=O)C(CCCCCOc1ccc(OCCCCCC(C(=O)CC)C(=O)CC)cc1)C(=O)CC | 3 (≈ 5.97 µM) |  | 
12 | CCC(=O)C(CCCCOc1ccc(OCCCCC(C(=O)CC)C(=O)CC)cc1)C(=O)CC | 3 (≈ 6.32 µM) |  | 
